Experimental data as given in article PMC5108443 (Cardiovascular Therapeutics, 2016).

Legend:
[1] = Steady-state plasma pharmacokinetics of LCZ696 analytes; assay type: in vivo, human; conditions: for T1/2, mean (SD): LCZ696 200 mg bid (Day 21), patients with stable HF; for Exposure in patients with HF higher than in healthy subjects: LCZ696 200 mg bid, healthy-subject exposure from ref 20; for Dose proportionality of Cmax and AUC0-12 h: between LCZ696 100- and 200-mg doses; for Tmax / AUC(0-t) / Cmax: human, plasma
urine cGMP = assay: Urine cGMP; assay type: in vivo, human; conditions: for Urine cGMP, ratio-to-baseline (95% CI): geometric mean ratio; for Urine cGMP: geometric mean
[2] = Safety and tolerability: adverse events; assay type: in vivo, human
Procedure, shortened: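 Open-label study in HFrEF patients: 24-h run-in with ACEI/ARB stopped and other HF drugs kept, then oral test compound 100 mg bid for 7 days and 200 mg bid for 14 days. Patients domiciled on a standardized diet of 3 g sodium and 5 g potassium daily. Monitoring by ECG, vital signs, and electrolyte, renal and hepatic panels. Safety set comprised all patients dosed at least once.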

[3] = Urinary sodium, potassium and creatinine excretion; assay type: in vivo, human; conditions: either treatment period (100 and 200 mg bid)
Procedure, shortened: (§1)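 Same patients, diet and oral dosing schedule. Urine collected over 24 h as two 12-h fractions (8:00–20:00, 20:00–8:00) at baseline, Day 7 and Day 21. Volume recorded; sodium, potassium and creatinine measured by standard laboratory methods, NT-proBNP by Elecsys immunoassay. Geometric means calculated; ratio-to-baseline by paired t-test on log-transformed data.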

plasma NT-proBNP = assay: Plasma NT-proBNP; assay type: in vivo, human
Procedure, shortened: (§2)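 Chronic HF patients (NYHA II–IV, LVEF ≤40%), domiciled on a fixed 3 g sodium/5 g potassium diet. ACEI/ARB stopped over a 24-h run-in. Oral test compound given 100 mg bid for 7 days, then 200 mg bid for 14 days. Plasma drawn at baseline, predose, and 4, 12, 16, 24 h post-dose on Days 7 and 21. Geometric means; ratio-to-baseline with 95% CI by paired t-test on log data.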

urinary NT-proBNP = assay: Urinary NT-proBNP; assay type: in vivo, human
Procedure, shortened: as §1

plasma cGMP = assay: Plasma cGMP; assay type: in vivo, human; conditions: for Plasma cGMP, ratio-to-baseline (95% CI): geometric mean ratio; for Plasma cGMP, predose: geometric mean
[4] = patients with HFrEF, PARADIGM-HF; cited from earlier work
[5] = tested on: plasma renin activity (PRA); assay: Plasma renin activity; assay type: in vivo, human; conditions: for PRA, ratio-to-baseline (95% CI): geometric mean ratio; for PRA, predose: geometric mean
Procedure, shortened: as §2

urine ANP = assay: Urine ANP; assay type: in vivo, human; conditions: for Urine ANP, ratio-to-baseline (95% CI): geometric mean ratio; for Urine ANP: geometric mean
[6] = tested on: plasma renin concentration (PRC); assay: Plasma renin concentration; assay type: in vivo, human; conditions: for PRC, ratio-to-baseline (95% CI): geometric mean ratio; for PRC, predose: geometric mean
Procedure, shortened: as §2

plasma ANP = assay: Plasma ANP; assay type: in vivo, human; conditions: for Plasma ANP, ratio-to-baseline (95% CI): geometric mean ratio; for Plasma ANP, predose: geometric mean
plasma aldosterone = assay: Plasma aldosterone; assay type: in vivo, human
Procedure, shortened: as §2

[7] = tested on: plasma endothelin-1 (ET-1); assay: Plasma endothelin-1; assay type: in vivo, human
Procedure, shortened: as §2

[8] = Day 7 (LCZ696 100 mg bid), N=30
[9] = Day 21 (LCZ696 200 mg bid), N=27
[10] = Day 21, predose, LCZ696 200 mg bid for 14 days

With C[C@H](C[C@@H](Cc1ccc(-c2ccccc2)cc1)NC(=O)CCC(=O)O)C(=O)O [LBQ657] the “T1/2, mean (SD)” value ([1]; oral) was 18.4 (6.8) h, the “Exposure in patients with HF higher than in healthy subjects” value (“Exposure in patients with HF higher than” for short) [1] was about 110% and the “Dose proportionality of Cmax and AUC0-12 h” value (“Dose proportionality” for short) [1] was “approximately dose‐proportional”. The Tmax ([1]; oral, 200 mg) was at most 2.5 h, the AUC(0-t) ([1]; po, 100 mg) was 82600 ng·h/mL and the Cmax ([1]; po, 100 mg) was 9100 ng/mL. The Tmax ([1]; po, 100 mg) was 2.5 h, the AUC(0-t) ([1]; po, 200 mg) was 147000 ng·h/mL and the Cmax ([1]; po, 200 mg) was 16300 ng/mL. It also gave a Tmax ([1]; po, 200 mg) of 2 h.

In the case of CCOC(=O)[C@H](C)C[C@@H](Cc1ccc(-c2ccccc2)cc1)NC(=O)CCC(=O)O [Sacubitril, sacubitril], the “T1/2, mean (SD)” value ([1]; oral) is reported as 3.9 (3.6) h, the “Exposure in patients with HF higher than” value [1] is reported as “approximately 55%” and the “Dose proportionality” value [1] is reported as “approximately dose‐proportional”. For the same molecule, the Tmax ([1]; oral, 200 mg) was at most 0.5 h, the AUC(0-t) ([1]; po, 100 mg) was 1540 ng·h/mL and the Cmax ([1]; po, 100 mg) was 1230 ng/mL. For the same molecule, the Tmax ([1]; po, 100 mg) was 0.5 h, the AUC(0-t) ([1]; po, 200 mg) was 3150 ng·h/mL and the Cmax ([1]; po, 200 mg) was 2410 ng/mL. It also gave a Tmax ([1]; po, 200 mg) of 0.5 h.

With CCCCC(=O)N(Cc1ccc(-c2ccccc2-c2nnn[nH]2)cc1)[C@H](C(=O)O)C(C)C [Valsartan, valsartan, reference compound] the “T1/2, mean (SD)” value ([1]; oral) was 13.7 (5.0) h, the “Exposure in patients with HF higher than” value [1] was about 132% and the “Dose proportionality” value [1] was “less than dose‐proportional”. The Tmax ([1]; oral, 200 mg) was at most 2 h, the AUC(0-t) ([1]; po, 100 mg) was 25900 ng·h/mL and the Cmax ([1]; po, 100 mg) was 3810 ng/mL. The Tmax ([1]; po, 100 mg) was 2 h, the AUC(0-t) ([1]; po, 200 mg) was 38800 ng·h/mL and the Cmax ([1]; po, 200 mg) was 6040 ng/mL. For the same molecule, the Tmax ([1]; po, 200 mg) was 2 h.

With Sacubitril/valsartan [LCZ696] the “Urine cGMP, ratio-to-baseline (95% CI)” value (urine cGMP; Day 7 (LCZ696 100 mg bid)) was 1.17 (0.97–1.40) P = 0.090, the “Urine cGMP” value (urine cGMP; [8]) was 1096.09 nmol and the “Urine cGMP, ratio-to-baseline (95% CI)” value (urine cGMP; Day 21 (LCZ696 200 mg bid)) was 1.22 (1.01–1.47) P = 0.040. For the same molecule, the “Urine cGMP” value (urine cGMP; [9]) was 1180.57 nmol, the “Dose relation of the frequency of AEs” value ([2]; 100 vs 200 mg bid) was “not dose related” and the “Deaths or serious AEs during the study” value ([2]; LCZ696 100 mg bid 7 days then 200 mg bid 14 days, 30 patients) was “No deaths or serious AEs occurred”. The “Subjects with AE” value ([2]; LCZ696 100 mg bid (N=30), 7-day titration period) was 16 (53.3%) n (%), the Overall tolerability ([2]; LCZ696 100 mg bid for 7 days and 200 mg bid for 14 days) was “well tolerated” and the “Subjects with AE” value ([2]; LCZ696 200 mg bid (N=30), 14-day treatment period) was 15 (50.0%) n (%). The “Subjects with AE” value ([2]; Total (N=30)) was 21 (70.0%) n (%), the “Patients who completed the study treatment as per protocol” value ([2]; of 30 patients) was 27 (90%) n (%) and the “Hypotension reported as an AE” value ([2]; whole study) was “not reported”. The “Change in mean urinary sodium, potassium, and creatinine excretion” value [3] was “No statistically significant changes”, the “Plasma NT-proBNP, ratio-to-baseline [95% CI]” value (plasma NT-proBNP; Day 7 (LCZ696 100 mg bid)) was 0.53 [0.45–0.62] and the “Plasma NT-proBNP, ratio-to-baseline [95% CI]” value (plasma NT-proBNP; Day 21 (LCZ696 200 mg bid)) was 0.56 [0.45–0.70]. For the same molecule, the “Urinary NT-proBNP, ratio-to-baseline” value (urinary NT-proBNP; after LCZ696 100 mg bid for 7 days) was 0.68, the “Urinary NT-proBNP, ratio-to-baseline” value (urinary NT-proBNP; after LCZ696 200 mg bid for 14 days) was 0.74 and the “Plasma cGMP, ratio-to-baseline (95% CI)” value (plasma cGMP; Day 7 (LCZ696 100 mg bid)) was 1.24 (1.06–1.45) P = 0.008. For the same molecule, the “Plasma cGMP, predose” value (plasma cGMP; Day 7 (LCZ696 100 mg bid), N=30, patients with HFrEF) was 13.83 nmol/L, the “Plasma cGMP, ratio-to-baseline (95% CI)” value (plasma cGMP; Day 21 (LCZ696 200 mg bid)) was 1.38 (1.16–1.65) P < 0.001 and the “Plasma cGMP, predose” value (plasma cGMP; [9]) was 15.07 nmol/L. The “Reduction of CV and all-cause mortality and HF hospitalizations versus enalapril” value [4] was “superior”, the “PRA, ratio-to-baseline (95% CI)” value ([5]; Day 7 (LCZ696 100 mg bid)) was 3.94 (2.27–6.87) P < 0.001 and the “PRA, predose” value ([5]; Day 7 (LCZ696 100 mg bid), 29 patients) was 2.70 ng/mL/h. For the same molecule, the “PRA, ratio-to-baseline (95% CI)” value ([5]; Day 21 (LCZ696 200 mg bid)) was 2.27 (1.20–4.32) P = 0.014, the “PRA, predose” value ([5]; Day 21 (LCZ696 200 mg bid), 26 patients) was 1.64 ng/mL/h and the “Urine ANP, ratio-to-baseline (95% CI)” value (urine ANP; Day 7 (LCZ696 100 mg bid)) was 1.69 (1.40–2.03) P < 0.001. For the same molecule, the “Urine ANP” value (urine ANP; [8]) was 353.42 ng, the “Urine ANP, ratio-to-baseline (95% CI)” value (urine ANP; Day 21 (LCZ696 200 mg bid)) was 1.82 (1.54–2.17) P < 0.001 and the “Urine ANP” value (urine ANP; [9]) was 378.48 ng. The “PRC, ratio-to-baseline (95% CI)” value ([6]; Day 7 (LCZ696 100 mg bid)) was 4.30 (2.78–6.64) P < 0.001, the “PRC, predose” value [6, 8] was 42.64 pg/mL and the “PRC, ratio-to-baseline (95% CI)” value ([6]; Day 21 (LCZ696 200 mg bid)) was 3.50 (2.13–5.76) P < 0.001. For the same molecule, the “PRC, predose” value [6, 9] was 34.11 pg/mL, the “Plasma ANP, ratio-to-baseline (95% CI)” value (plasma ANP; Day 7 (LCZ696 100 mg bid)) was 0.92 (0.80–1.05) P = 0.223 and the “Plasma ANP, predose” value (plasma ANP; [8]) was 105.20 pg/mL. For the same molecule, the “Plasma ANP, ratio-to-baseline (95% CI)” value (plasma ANP; Day 21 (LCZ696 200 mg bid)) was 1.00 (0.80–1.26) P = 0.986, the “Plasma ANP, predose” value (plasma ANP; [9]) was 110.83 pg/mL and the “Plasma ANP versus baseline” value (plasma ANP; either treatment period (100 and 200 mg bid)) was “not significantly different from baseline”. The “Predose plasma aldosterone level compared with baseline” value (plasma aldosterone; Day 7 (LCZ696 100 mg bid)) was “trend toward a reduction”, the “Decrease in plasma aldosterone levels” value (plasma aldosterone; Day 21) was 21% and the “Plasma aldosterone, ratio-to-baseline [95% CI]” value (plasma aldosterone; [10]) was 0.79 [0.65–0.95]. The “Predose plasma ET-1 level compared with baseline” value ([7]; Day 7 (LCZ696 100 mg bid)) was “trend toward a reduction” and the “Plasma ET-1, ratio-to-baseline [95% CI]” value [7, 10] was 0.80 [0.71–0.91].
